Source: PubChem (several laboratories)
Only some compounds are listed: those with a hit (about 2.3% of all), similar ones and a draw of the others.
GPR7 antagonist: GPR7 receptor antagonists, primary screen, cell-based, fluorescence, single concentration; Neuropeptides B/W receptor type 1 (Homo sapiens), P48145; GPR7-expressing cells, fluorescence antagonist assay; inhibition, % at 4.4 µM; hit rate 1.1% among 290,000; in the data active = inhibition above about 16%, passing the limit was not always enough;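 also: cells stimulated with the agonist NPW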
Target sequence (P48145 whole entry, looked up): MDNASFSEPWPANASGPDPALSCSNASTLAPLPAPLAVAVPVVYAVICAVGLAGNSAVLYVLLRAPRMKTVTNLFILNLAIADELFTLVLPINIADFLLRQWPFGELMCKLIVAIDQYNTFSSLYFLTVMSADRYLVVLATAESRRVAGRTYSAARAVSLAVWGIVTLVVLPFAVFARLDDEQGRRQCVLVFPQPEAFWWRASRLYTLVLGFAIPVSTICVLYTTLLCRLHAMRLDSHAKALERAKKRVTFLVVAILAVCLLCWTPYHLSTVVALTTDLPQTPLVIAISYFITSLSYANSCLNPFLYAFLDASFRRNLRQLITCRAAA
CHT inh: inhibitors of human choline transporter CHT; CHT-expressing cells, membrane potential dye, choline response; stronger effect = lower value; B-score at 10 µM; hit rate 0.86% among 310,000; AID 488975, 2010;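 active = B-score over 3 SD under the library average, and starting fluorescence ratio not unusually high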;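 also: choline stimulus applied at its EC90 after an EC20 pre-addition; B-score computed on integrated fluorescence ratio after choline addition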
p-CIP stab down: p/CIP-EGFP fusion destabilizers, primary screen, fluorescence, F442A cells. 16 h. decrease of EGFP signal, % at 10 µM. hit rate 0.01% among 290,000. AID 1984, 2009;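 active = EGFP signal decrease of at least 30% at 10 µM or well 3 SD below plate mean, unless failing retest; inactive = the rest, including hits failing retest or dose response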
T cell HTS: modulators of CD8 T cell-vesicle binding, primary screen, mouse 2C CD8+ T cells, flow cytometry; 2C CD8+ T cell-vesicle binding; stronger effect = lower value; response (vesicle binding), % at 7 µM; hit rate 0.068% among 330,000; AID 2052, 2009;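 active = response, share of CD8 T cells binding vesicles, and their 90th percentile fluorescence all below set limits, cut at about 80% in these data, passing the limit was not always enough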;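 also: values below 100% mean blocked vesicle binding to the CD8+ T cells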
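Benchmarks: naked versus QL9-loaded vesicles / Assay system: purified 2C TCR transgenic mouse naive CD8+ T cells / Technique: high-throughput flow cytometry with anti-B7-1 and anti-CD8 staining / Timing: Cell–vesicle co-incubation 1.5 h at 37 °C, staining 20 min on ice / Read-out: percent CD8+ FL2 mean versus row control / Probe or stimulus: QL9-loaded Drosophila micro-vesicles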
CHT allo act: CHT positive allosteric modulators, primary screen, cell-based, membrane potential dye, choline EC20; B-score at 10 µM; hit rate 0.49% among 310,000; High affinity choline transporter 1 (Homo sapiens), Q9GZV3; AID 488977, 2010; CHT-expressing cells; stronger effect = higher value; LV-AA mutant CHT in HEK293 cells;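 active = initial fluorescence not abnormally high and integrated response B-score, plate-corrected, over 3 SD above library mean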
DSG3 Ab inh: inhibitors of pemphigus antibody binding to DSG3, primary screen, biochemical, bead-based, flow cytometry, scFv-GFP; hit rate 0.48% among 310,000; AID 588358, 2011; DSG3-coupled beads, scFv-anti-DSG3-GFP binding; stronger effect = lower value; binding (percent of control), % at 10 µM;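 active = binding more than 3 SD below its plate's average and above zero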
Numbers stand for hits; 0 = inactive; - = no result given.

SMILES	GPR7 antagonist	CHT inh	p-CIP stab down	T cell HTS	CHT allo act	DSG3 Ab inh
O=C(NCC(=O)N1CCN(S(=O)(=O)/C=C/c2ccccc2)CC1)c1ccc(Cl)cc1	0	0	0	0	0	73
Cc1ccc(-c2nc(=S)c3c(n2Cc2ccco2)CC(C)(C)OC3)cc1	17	0	0	0	12	0
CC1=Nc2ccccc2/C1=C\c1sc(Nc2ccc(C)cc2)nc1O	18.9	0	0	0	0	-
COc1ccc(OC)c(NC(=O)CCNC(=O)N2CC(=O)Nc3ccccc32)c1	-	-	-	-	-	0
COc1cccc(-c2nc(C=O)cs2)c1	0	-5	0	0	0	0
O=C(c1ccccn1)N(Cc1ccco1)C1(C(=O)NC2CCCCC2)CCCCC1	0	0	0	0	0	-
S=C(NCC1CCCO1)N1CCN(c2cccc(Cl)c2)CC1 (centres undefined)	0	0	0	0	0	0
CCCCCCCCCCCCCCCC[n+]1cccc2ccccc21	0	0	0	0	8.7	-
Cc1cc(Cl)c(OCCCSc2nc(C)cc(=O)[nH]2)c(Br)c1	0	0	0	74	0	0
O=C(CSc1ccc(Cl)cc1)Nc1cccc(-c2nc3ccccc3[nH]2)c1	0	0	0	0	0	66.1
COc1ccccc1OCC(O)Cn1c(=N)n(CCN2CCCCC2)c2ccccc21 (centres undefined)	25	0	0	0	0	0
O=C(C[C@@H]1C/C=C\C[C@H](Cc2ccc(F)cc2)C(=O)OCCNC1=O)N[C@H](CO)Cc1ccccc1	-	-	-	0	-	0
c1ccc(C2OCCN2c2ccccc2)cc1 (centres undefined)	-	-	-	-	-	0
CC(=O)N(c1ccccc1)c1ccccc1[N+](=O)[O-]	-	-	-	-	-	0
S=c1sc2c(Cl)ncnc2n1-c1ccccc1	75	-	0	-	-	0
Cn1c(SCC(=O)Nc2nc3ccccc3s2)nnc1-c1ccccc1	0	0	0	0	0	0
C#CC[N+]1(CC#Cc2ccccc2)CCOCC1	0	0	0	0	0	0
c1ccc(COc2ccccc2CNC2CCCC2)cc1	0	0	0	0	0	0
COc1ccc(CNCC(O)(c2ccccc2)c2ccc(F)cc2)cc1 (centres undefined)	0	0	0	0	0	0
COc1ccc(/C=N/NC(=O)c2nn(-c3ccc(Cl)cc3)c(=O)c3c(N)scc23)cc1	0	0	0	0	0	82
COc1ccc(NC(=O)N(C)C[C@H]2Oc3ncc(Br)cc3C(=O)N([C@H](C)CO)C[C@@H]2C)cc1	-	-	-	-	-	0
C=CCSc1nnc2nc3c(nn12)c1cc(C)ccc1n3CC=C	0	0	0	0	0	-30.0
CCCCN(C(=O)/C=C/c1ccccc1)C1CCS(=O)(=O)C1 (centres undefined)	-	0	-	0	0	74
O=C1c2cccc(OCc3ccc(F)cc3)c2CCN1Cc1ccc(F)cc1	0	0	0	0	0	0
O=C(CN1C(=O)/C(=C2/SC(=S)N(CCS(=O)(=O)O)C2=O)c2ccccc21)Nc1cccc(C(F)(F)F)c1	-	-	-	0	-	82
SMILES	GPR7 antagonist	CHT inh	p-CIP stab down	T cell HTS	CHT allo act	DSG3 Ab inh
CCCCN(C)CCCNC(=O)c1cn(CC)c2ccc(S(=O)(=O)N3CCc4ccccc4C3)cc2c1=O	0	0	0	0	0	0
O=C(Nc1ccccc1)C1=C(Nc2ccccc2)CSC1	-	-	-	-	-	0
NC(=O)C1CCN(C(=O)CCC(=O)c2cccs2)CC1	-	-	-	0	-	0
COc1ccc2[nH]c3nc(SCC(=O)NNC(=O)c4ccc(OC)c(OC)c4)nnc3c2c1	0	0	0	0	0	15
CCN1CCN(c2nc(-c3ccncc3)nc3ccccc23)CC1	0	-6.94	0	0	0	-
C=CS(=O)(=O)c1ccc(Oc2ccc(S(=O)(=O)C=C)cc2)cc1	35	0	0	0	0	0
CC(=O)Nc1ccc(OCc2cn(CC(=O)c3ccc(O)cc3)nn2)cc1	-	-	-	-	-	0
CC(=O)OCC(=O)C1(O)CCC2C3CCC4C(OC(C)=O)C(=O)CCC4(C)C3C(=O)CC21C (centres undefined)	-	-	-	-	-	0
CC(=O)C1CCC2C3CC(C)=C4CC(O)CCC4(C)C3CCC12C (centres undefined)	-	-	-	-	-	0
COc1cc(NS(=O)(=O)c2ccc(C)cc2)c2c(c1N)C(=O)c1ccccc1C2=O	-	-	-	-	-	0
